How the values were obtained:
Liver microsomes [1] = assay: Intrinsic clearance in human liver microsome; format: ADME
Liver microsomes [2] = assay: Intrinsic clearance in rat liver microsome; format: ADME
Motilin receptor [3] = target: T1, Motilin receptor (Homo sapiens, UniProt O43193); assay: Agonist activity at human recombinant motilin receptor expressed in HEK293 cells by FLIPR assay; format: functional, cell-based
Procedure, shortened: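 HEK293 cells stably expressing human motilin receptor, seeded on poly-lysine plates 24 h before assay. Loaded with Fluo-4-AM (final) and 1 mM probenecid (final) in HEPES-buffered saline with 0.1% BSA for 1 h at 25 °C, washed, rested 20 min at 25 °C. Fluorescence change followed for 2 min after compound addition. Peak change over baseline was fitted with a 4-parameter logistic to give pEC50. Mean of at least three independent experiments (n = 2 for some).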

Cytochrome P450 3A4 [4] = target: T2, Cytochrome P450 3A4 (Homo sapiens, UniProt P08684); assay: Inhibition of CYP3A4 using diethoxyfluorescein substrate; format: ADME
Cytochrome P450 3A4 [5] = target: T2, Cytochrome P450 3A4; assay: Inhibition of CYP3A4 using phenyl-piperazinyl-methyl-benzyl-resofurin substrate; format: ADME
Cytochrome P450 2C19 = Cytochrome P450 2C19 (Homo sapiens, UniProt P33261); assay: Inhibition of CYP2C19; format: ADME
Cytochrome P450 1A2 = target: T3, Cytochrome P450 1A2 (Homo sapiens, UniProt P05177); assay: Inhibition of CYP1A2; format: ADME
T3 sequence (P05177 whole entry): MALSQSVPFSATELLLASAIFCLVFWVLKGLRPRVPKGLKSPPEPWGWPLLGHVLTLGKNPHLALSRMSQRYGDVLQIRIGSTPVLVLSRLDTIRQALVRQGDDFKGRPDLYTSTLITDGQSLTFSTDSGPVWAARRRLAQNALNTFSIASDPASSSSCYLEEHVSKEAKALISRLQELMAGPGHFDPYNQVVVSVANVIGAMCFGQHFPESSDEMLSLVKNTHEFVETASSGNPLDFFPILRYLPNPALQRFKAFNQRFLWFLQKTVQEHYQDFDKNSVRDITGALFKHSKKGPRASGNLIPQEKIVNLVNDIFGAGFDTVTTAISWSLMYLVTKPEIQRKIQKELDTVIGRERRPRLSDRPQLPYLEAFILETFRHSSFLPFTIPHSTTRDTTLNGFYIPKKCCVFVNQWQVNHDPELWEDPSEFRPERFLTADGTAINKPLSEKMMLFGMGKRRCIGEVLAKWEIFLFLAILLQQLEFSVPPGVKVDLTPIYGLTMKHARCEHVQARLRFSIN

[6] = Oral bioavailability in dog; format: ADME, organism-based, Canis lupus familiaris; conditions: in vivo
Stomach [7] = assay: Potentiation of electrical field stimulation-induced contraction in New Zealand white rabbit gastric antrum at 3 uM; format: functional; conditions: Oryctolagus cuniculus
[8] = target: Growth hormone secretagogue receptor type 1 (Homo sapiens, UniProt Q92847); assay: Inhibition of human Ghrelin receptor
[9] = Clearance in dog; format: ADME, organism-based, Canis lupus familiaris; conditions: in vivo
[10] = Clearance in rat; format: ADME, organism-based; conditions: in vivo
Cytochrome P450 2D6 = Cytochrome P450 2D6 (Homo sapiens, UniProt P10635); assay: Inhibition of CYP2D6; format: ADME
[11] = Oral bioavailability in rat; format: ADME, organism-based; conditions: in vivo
Stomach [12] = assay: Potentiation of electrical field stimulation-induced contraction in New Zealand white rabbit gastric antrum at 0.3 uM; format: functional; conditions: Oryctolagus cuniculus
[13] = target: Voltage-gated inwardly rectifying potassium channel KCNH2 (Homo sapiens, UniProt Q12809); assay: Inhibition of human ERG binding
[14] = Distribution coefficient, log D at pH 7.4; format: physicochemical; conditions: octanol/water
Stomach [15] = assay: Potentiation of electrical field stimulation-induced contraction in New Zealand white rabbit gastric antrum at 1 uM; format: functional; conditions: Oryctolagus cuniculus
Cytochrome P450 2C9 = Cytochrome P450 2C9 (Homo sapiens, UniProt P11712); assay: Inhibition of CYP2C9; format: ADME
Stomach [16] = assay: Potentiation of electrical field stimulation-induced contraction in New Zealand white rabbit gastric antrum at 10 uM; format: functional; conditions: Oryctolagus cuniculus
[17] = Aqueous solubility of the compound; format: physicochemical
Motilin receptor [18] = target: T1, Motilin receptor; assay: Agonist activity at human recombinant motilin receptor expressed in CHO cells by FLIPR assay; format: functional, cell-based

T1 sequence (O43193 whole entry): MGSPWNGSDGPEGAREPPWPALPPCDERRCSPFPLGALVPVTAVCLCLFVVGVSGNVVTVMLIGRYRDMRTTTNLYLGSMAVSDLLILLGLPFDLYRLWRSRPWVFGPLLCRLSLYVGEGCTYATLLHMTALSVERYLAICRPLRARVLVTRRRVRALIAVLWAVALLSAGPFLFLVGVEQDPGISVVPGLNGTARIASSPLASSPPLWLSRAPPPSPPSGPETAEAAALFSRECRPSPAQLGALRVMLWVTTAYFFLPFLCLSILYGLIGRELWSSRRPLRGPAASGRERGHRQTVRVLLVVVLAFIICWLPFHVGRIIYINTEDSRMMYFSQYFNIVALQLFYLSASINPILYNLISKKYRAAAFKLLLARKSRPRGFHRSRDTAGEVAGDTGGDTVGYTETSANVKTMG
T2 sequence (P08684 whole entry): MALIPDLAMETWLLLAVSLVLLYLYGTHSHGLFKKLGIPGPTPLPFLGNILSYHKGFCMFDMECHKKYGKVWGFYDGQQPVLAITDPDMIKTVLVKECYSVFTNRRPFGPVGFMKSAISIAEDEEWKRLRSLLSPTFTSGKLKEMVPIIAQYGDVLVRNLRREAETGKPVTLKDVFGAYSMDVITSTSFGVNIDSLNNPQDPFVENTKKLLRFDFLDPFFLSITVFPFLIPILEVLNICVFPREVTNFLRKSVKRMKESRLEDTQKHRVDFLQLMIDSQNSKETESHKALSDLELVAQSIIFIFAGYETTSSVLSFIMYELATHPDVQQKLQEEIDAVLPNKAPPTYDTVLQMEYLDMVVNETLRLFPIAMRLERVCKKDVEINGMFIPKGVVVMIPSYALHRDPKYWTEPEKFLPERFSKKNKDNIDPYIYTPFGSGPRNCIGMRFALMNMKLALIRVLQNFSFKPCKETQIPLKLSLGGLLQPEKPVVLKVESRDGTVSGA
Chain of Cytochrome P450 2D6 (P10635 whole entry): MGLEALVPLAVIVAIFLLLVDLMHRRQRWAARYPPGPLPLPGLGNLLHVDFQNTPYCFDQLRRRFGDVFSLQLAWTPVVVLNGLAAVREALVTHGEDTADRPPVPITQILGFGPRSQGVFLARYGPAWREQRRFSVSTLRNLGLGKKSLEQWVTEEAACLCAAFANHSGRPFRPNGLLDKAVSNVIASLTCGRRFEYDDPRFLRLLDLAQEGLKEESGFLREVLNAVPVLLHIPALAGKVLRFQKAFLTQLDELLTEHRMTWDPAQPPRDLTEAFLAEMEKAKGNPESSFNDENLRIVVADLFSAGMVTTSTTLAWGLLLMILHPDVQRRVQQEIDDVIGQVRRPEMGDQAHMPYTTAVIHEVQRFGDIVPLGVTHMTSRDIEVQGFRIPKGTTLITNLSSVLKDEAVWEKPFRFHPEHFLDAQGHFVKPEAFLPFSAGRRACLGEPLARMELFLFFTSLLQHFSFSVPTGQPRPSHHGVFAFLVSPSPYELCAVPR
Chain of Growth hormone secretagogue receptor type 1 (Q92847 whole entry): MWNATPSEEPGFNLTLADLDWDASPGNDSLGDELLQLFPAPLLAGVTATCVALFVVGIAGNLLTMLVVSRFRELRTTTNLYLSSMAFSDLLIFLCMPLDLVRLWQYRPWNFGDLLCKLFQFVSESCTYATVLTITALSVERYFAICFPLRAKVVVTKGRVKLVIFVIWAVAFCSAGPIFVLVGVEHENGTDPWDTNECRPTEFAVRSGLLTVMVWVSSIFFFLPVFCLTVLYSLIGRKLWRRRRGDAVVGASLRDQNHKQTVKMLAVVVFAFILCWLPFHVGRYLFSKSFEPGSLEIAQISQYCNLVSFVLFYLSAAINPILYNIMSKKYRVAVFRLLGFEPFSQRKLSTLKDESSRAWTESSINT
Chain of Cytochrome P450 2C19 (P33261 whole entry): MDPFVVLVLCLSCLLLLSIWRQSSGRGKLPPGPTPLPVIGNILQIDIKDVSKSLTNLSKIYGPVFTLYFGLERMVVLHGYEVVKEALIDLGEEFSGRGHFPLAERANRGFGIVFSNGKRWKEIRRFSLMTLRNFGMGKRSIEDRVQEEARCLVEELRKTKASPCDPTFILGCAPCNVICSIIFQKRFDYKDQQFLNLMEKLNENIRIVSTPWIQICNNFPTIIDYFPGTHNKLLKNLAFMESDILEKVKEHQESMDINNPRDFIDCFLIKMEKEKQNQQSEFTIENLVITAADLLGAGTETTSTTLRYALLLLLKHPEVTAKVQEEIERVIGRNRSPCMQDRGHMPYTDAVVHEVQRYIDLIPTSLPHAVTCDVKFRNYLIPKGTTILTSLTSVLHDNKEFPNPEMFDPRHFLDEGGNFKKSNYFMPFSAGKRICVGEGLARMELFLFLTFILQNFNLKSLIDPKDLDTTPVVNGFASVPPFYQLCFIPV
Chain of Voltage-gated inwardly rectifying potassium channel KCNH2 (Q12809 whole entry): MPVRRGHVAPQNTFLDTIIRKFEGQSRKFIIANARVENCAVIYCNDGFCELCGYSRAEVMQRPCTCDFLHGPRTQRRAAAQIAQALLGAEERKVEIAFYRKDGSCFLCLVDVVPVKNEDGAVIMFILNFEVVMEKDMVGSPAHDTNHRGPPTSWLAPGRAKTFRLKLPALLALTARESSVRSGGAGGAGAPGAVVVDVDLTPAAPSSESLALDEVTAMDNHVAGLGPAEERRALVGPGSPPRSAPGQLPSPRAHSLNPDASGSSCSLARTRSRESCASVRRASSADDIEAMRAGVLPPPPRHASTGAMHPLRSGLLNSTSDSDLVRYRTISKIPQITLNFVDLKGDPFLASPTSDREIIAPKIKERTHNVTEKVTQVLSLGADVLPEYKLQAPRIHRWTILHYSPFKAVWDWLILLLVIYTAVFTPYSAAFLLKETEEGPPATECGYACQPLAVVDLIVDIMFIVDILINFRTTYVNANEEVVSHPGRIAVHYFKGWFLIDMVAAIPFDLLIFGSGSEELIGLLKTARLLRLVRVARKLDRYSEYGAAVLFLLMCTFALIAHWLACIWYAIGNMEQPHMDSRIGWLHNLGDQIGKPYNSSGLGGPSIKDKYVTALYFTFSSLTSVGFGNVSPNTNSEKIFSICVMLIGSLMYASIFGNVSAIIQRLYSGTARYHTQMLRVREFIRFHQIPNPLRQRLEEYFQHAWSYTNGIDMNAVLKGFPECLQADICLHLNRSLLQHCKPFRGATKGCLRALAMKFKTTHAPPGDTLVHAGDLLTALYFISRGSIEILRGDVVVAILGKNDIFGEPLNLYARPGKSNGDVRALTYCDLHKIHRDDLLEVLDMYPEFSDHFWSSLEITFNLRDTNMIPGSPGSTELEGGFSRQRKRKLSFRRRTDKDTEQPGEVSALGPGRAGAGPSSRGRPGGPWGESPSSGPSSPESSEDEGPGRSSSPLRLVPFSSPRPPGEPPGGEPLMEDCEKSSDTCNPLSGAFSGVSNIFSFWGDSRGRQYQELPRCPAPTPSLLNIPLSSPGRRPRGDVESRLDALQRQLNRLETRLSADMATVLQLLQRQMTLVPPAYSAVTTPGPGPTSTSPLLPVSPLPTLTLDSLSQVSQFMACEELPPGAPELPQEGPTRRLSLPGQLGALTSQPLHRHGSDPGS
Chain of Cytochrome P450 2C9 (P11712 whole entry): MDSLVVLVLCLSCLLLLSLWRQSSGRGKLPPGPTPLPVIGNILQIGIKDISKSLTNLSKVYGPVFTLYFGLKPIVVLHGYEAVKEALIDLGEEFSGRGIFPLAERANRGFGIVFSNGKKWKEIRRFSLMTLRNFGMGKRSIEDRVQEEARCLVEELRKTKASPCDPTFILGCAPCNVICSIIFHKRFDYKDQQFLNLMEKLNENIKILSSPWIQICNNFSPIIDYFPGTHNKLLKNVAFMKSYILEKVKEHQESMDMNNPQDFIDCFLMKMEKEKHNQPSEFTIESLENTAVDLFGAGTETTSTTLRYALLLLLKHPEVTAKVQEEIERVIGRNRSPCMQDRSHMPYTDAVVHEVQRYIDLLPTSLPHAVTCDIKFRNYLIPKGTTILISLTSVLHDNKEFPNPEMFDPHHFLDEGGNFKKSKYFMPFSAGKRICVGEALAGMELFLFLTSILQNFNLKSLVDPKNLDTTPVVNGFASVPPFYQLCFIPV

Structure (SMILES) | CL (Liver microsomes [1]) [mL/min/g] | CL (Liver microsomes [2]) [mL/min/g] | EC50 (Motilin receptor [3]) [nM] | IC50 (Cytochrome P450 3A4 [4]) [µM] | IC50 (Cytochrome P450 3A4 [5]) [µM] | other results
C[C@@H]1CN(Cc2ccc(-c3cccnc3C(=O)N3CCC(Nc4ccc(F)c(F)c4)CC3)cc2)C[C@H](C)N1 | 7 | 5.9 | 2 | – | – | –
C[C@@H]1CN(Cc2ccc(-c3ccccc3C(=O)N3CCC(Oc4ccc(F)cc4)CC3)cc2)C[C@H](C)N1 | – | – | 63.1 | – | – | –
C[C@@H]1CN(Cc2ccc(-c3ccccc3CN(C)C(=O)COc3ccccc3)cc2)C[C@H](C)N1 | 4.9 | 9.5 | 79.4 | 7 | 24 | –
C[C@@H]1CN(Cc2cnc(-c3ccccc3C(=O)N3CCC(Nc4ccc(F)cc4)CC3)s2)C[C@H](C)N1 | – | – | 398 | – | – | –
C[C@@H]1CN(Cc2ccc(-c3cccnc3C(=O)N3CCC(Nc4cccc(C#N)c4)CC3)cc2)C[C@H](C)N1 | 3.5 | 4.6 | 20 | – | – | –
C[C@@H]1CN(Cc2ccc(-c3cccnc3C(=O)N3CCC(Nc4cccc(F)c4)CC3)cc2)C[C@H](C)N1 | 4.4 | 6.5 | 6.31 | – | – | –
C[C@@H]1CN(Cc2ccc(-c3cccnc3C(=O)N3CCC(Cc4ccc(F)cc4)CC3)cc2)C[C@H](C)N1 | 16 | 16 | 10 | 13 | 5.6 | –
C[C@@H]1CN(Cc2ccc(-c3cccnc3C(=O)N3CCC(Nc4ccc(F)cc4)CC3)cc2)C[C@H](C)N1 | 2.6 | 2.8 | 20 | > 100 | > 100 | IC50 (Cytochrome P450 2C19): > 100 µM; IC50 (Cytochrome P450 1A2): > 100 µM; bioavailability [6]: 58%; Emax at 3 µM (Stomach [7]): 343%; EC50 [8]: 100 nM; clearance [9]: 19 mL/min/kg; clearance [10]: 53 mL/min/kg; IC50 (Cytochrome P450 2D6): 15 µM; bioavailability [11]: 13%; Emax at 0.3 µM (Stomach [12]): 168%; IC50 [13]: > 31.6 µM; logD [14]: 0.72; Emax at 1 µM (Stomach [15]): 299%; IC50 (Cytochrome P450 2C9): > 100 µM; Emax at 10 µM (Stomach [16]): 486%
Cc1cc(CC(=O)N(C)Cc2ccccc2-c2ccc(CN3C[C@@H](C)N[C@@H](C)C3)cc2)on1 | 2.4 | 2.9 | 1000 | 40 | > 100 | –
C[C@@H]1CN(Cc2ccc(-c3ccccc3C(=O)N3CCC(NC(=O)c4ccc(F)cc4)CC3)cc2)C[C@H](C)N1 | – | – | > 10000 | – | – | –
C[C@@H]1CN(Cc2ccc(N3CCCC3C(=O)N3CCC(Nc4cccc(F)c4)CC3)cc2)C[C@H](C)N1 (some centres not stated) | – | – | 2510 | – | – | –
C[C@@H]1CN(Cc2ccc(-c3cccnc3C(=O)N3CCC(Nc4ccc(F)cc4)CC3)cc2)C[C@H](C)N1.Cl | – | – | – | – | – | solubility [17]: ≥ 1000 µg/mL
C[C@@H]1CN(Cc2ccc(-n3ccnc3C(=O)N3CCC(Nc4cccc(F)c4)CC3)cc2)C[C@H](C)N1.Cl | – | – | – | – | – | solubility [17]: ≥ 500 µg/mL
C[C@@H]1CN(Cc2ccc(-c3cccnc3C(=O)N3CCC(Nc4ccc(C(N)=O)cc4)CC3)cc2)C[C@H](C)N1 | – | – | 2510 | – | – | –
C[C@@H]1CN(Cc2ccc(-c3cccnc3C(=O)N3CCC(Nc4cccc(F)c4)CC3)cc2F)C[C@H](C)N1 | 9.4 | 12 | 10 | – | – | –
CCN(CCc1ccccc1)C(=O)c1ccccc1-c1ccc(CN2C[C@@H](C)N[C@@H](C)C2)cc1 | 40 | 26 | 7.94 | 0.9 | 1.5 | –
C[C@@H]1CN(Cc2ccc(-c3cccnc3C(=O)N3CCC(Nc4ccc(C#N)cc4)CC3)cc2)C[C@H](C)N1 | – | – | 631 | – | – | –
COc1cc(-c2cccnc2C(=O)N2CCC(Nc3ccc(F)cc3)CC2)ccc1CN1C[C@@H](C)N[C@@H](C)C1 | 5.3 | 5.9 | 5.01 | – | – | –
COc1cccc(CCN(Cc2ccccc2-c2ccc(CN3C[C@@H](C)N[C@@H](C)C3)cc2)C(=O)NC2CCCCC2)c1 | > 50 | 23 | 50.1 | 0.2 | 0.4 | EC50 (Motilin receptor [18]): 10 nM
C[C@@H]1CN(Cc2ccc(-c3ccccc3C(=O)N3CCC(C(=O)c4ccc(F)cc4)CC3)cc2)C[C@H](C)N1 | – | – | 63.1 | 4.8 | 3.6 | –

Reference: ChEMBL document CHEMBL1152208, “The discovery of biaryl carboxamides as novel small molecule agonists of the motilin receptor” (Bioorg Med Chem Lett, 2008)
